Measured values from ChEMBL document CHEMBL3734685, “2-Aminopyrimidines as dual adenosine A1/A2A antagonists” (Eur J Med Chem, 2015).
Activity calls are given as the source filed them. The calls are words filed in the database; no cut-off is given here.

What was measured:
[1] = target: Adenosine receptor A2a (Rattus norvegicus, UniProt P30543); experiment: Displacement of [3H]NECA from adenosine A2A receptor in Sprague-Dawley rat striatal membranes after 1 hr by scintillation counting analysis; set-up: species or system Striatum, Membrane
Sequence of Adenosine receptor A2a (P30543 whole entry): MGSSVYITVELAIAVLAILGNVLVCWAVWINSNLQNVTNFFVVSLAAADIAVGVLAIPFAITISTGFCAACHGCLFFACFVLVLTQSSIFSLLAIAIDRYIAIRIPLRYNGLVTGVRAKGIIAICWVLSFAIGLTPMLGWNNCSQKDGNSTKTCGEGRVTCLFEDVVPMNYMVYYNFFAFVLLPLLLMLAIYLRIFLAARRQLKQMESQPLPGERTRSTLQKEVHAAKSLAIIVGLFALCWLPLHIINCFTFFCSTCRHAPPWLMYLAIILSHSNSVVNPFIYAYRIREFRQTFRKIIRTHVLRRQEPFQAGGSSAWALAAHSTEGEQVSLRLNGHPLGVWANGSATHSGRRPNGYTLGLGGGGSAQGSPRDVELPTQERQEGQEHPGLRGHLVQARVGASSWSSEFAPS

[2] = target: T1, Adenosine receptor A1 (Rattus norvegicus, UniProt P25099); experiment: Displacement of [3H]DPCPX from adenosine A1 receptor in Sprague-Dawley rat whole brain membranes after 1 hr by scintillation counting analysis; set-up: species or system Membrane
T1 sequence (P25099 whole entry): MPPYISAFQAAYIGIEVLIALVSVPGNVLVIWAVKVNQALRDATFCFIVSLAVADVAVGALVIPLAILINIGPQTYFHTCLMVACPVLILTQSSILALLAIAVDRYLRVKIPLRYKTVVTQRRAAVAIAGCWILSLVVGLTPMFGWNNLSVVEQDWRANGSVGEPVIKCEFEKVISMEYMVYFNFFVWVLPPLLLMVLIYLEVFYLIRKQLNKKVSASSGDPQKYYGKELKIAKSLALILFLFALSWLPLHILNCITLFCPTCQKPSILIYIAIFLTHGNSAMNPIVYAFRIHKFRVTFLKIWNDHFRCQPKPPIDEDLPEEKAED
In short: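 Male rat whole-brain homogenate in 50 mM Tris (pH 7.7), ~5 mg original tissue per incubation, with 0.1 units adenosine deaminase and 0.1 nM [3H]DPCPX. Incubated 1 h, filtered on GF/B, counted by scintillation. IC50 from one-site competition, converted to Ki by Cheng-Prusoff. Duplicates, mean ± SEM.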

[3] = species: Rattus norvegicus; experiment: Selectivity index, ratio of Ki for adenosine A2A receptor in Sprague-Dawley rat striatal membranes to Ki for adenosine A1 receptor in Sprague-Dawley rat whole brain membranes
In short: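 Ratio of two Ki values. A2A: rat striatal membranes (~10 mg tissue) in 50 mM Tris pH 7.7 with 10 mM MgCl2, 0.2 units adenosine deaminase, 50 nM CPA and 4 nM [3H]NECA. A1: whole-brain membranes with [3H]DPCPX 0.1 nM. Test compound 0–100 µM, 1 h incubation, filtration and scintillation counting. Non-specific binding with 100 µM CPA. Duplicate determinations.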

[4] = Cytotoxicity against human HeLa cells assessed as cell viability at 1 uM after 24 hrs by MTT assay; type: cell-based; conditions: read-out: Activity
In short: (§1)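 HeLa cells grown to confluence in DMEM with 10% FBS, penicillin/streptomycin and fungizone at 37 °C, 10% CO2. Seeded at 500 000 cells/well, then after 24 h switched to serum-free DMEM with test compound (DMSO stocks, filtered). Exposure lasted 24 h at 37 °C. Read-out was MTT 0.5%, 2 h in the dark, formazan dissolved in isopropanol, absorbance 560. Formic-acid lysis set 0% viability and untreated wells 100%. Triplicate, mean ± SD.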

[5] = Cytotoxicity against human HeLa cells assessed as cell viability at 10 uM after 24 hrs by MTT assay; type: cell-based; conditions: read-out: Activity; in short: as §1
[6] = system: Rattus norvegicus; experiment: Reduction in haloperiodol induced catalepsy time in Sprague-Dawley rat at 1 to 2 mg/kg, ip dosed 30 mins after halperiodol challenge measured 60 mins after halperiodol challenge
[7] = system: Rattus norvegicus; experiment: Reduction in haloperiodol induced catalepsy time in Sprague-Dawley rat at 0.1 to 2 mg/kg, ip dosed 30 mins after halperiodol challenge measured 60 mins after halperiodol challenge

SMILES	Ki [1]	Ki [2]	Ratio Ki [3]	viability at 24 h, 1 µM [4]	viability at 24 h, 10 µM [5]	Activity [6]	Activity [7]
Cc1ccc(-c2cc(-c3cccc(C(=O)N4CCN(C)CC4)c3)nc(N)n2)o1	16.3 nM	136 nM	0.1	107%	76.8%	Active	–
COc1ccc(-c2cc(-c3ccc(C)o3)nc(N)n2)cc1OC	2780 nM	650 nM	4.3	–	–	–	–
Nc1nc(-c2ccc(F)cc2)cc(-c2ccco2)n1	257 nM	158 nM	1.6	–	–	–	–
COc1cccc(-c2cc(-c3ccco3)nc(N)n2)c1	249 nM	61.4 nM	4.1	–	–	–	–
Nc1nc(-c2ccccc2)cc(-c2cccc(Cl)c2)n1	948 nM	22.8 nM	42	–	–	–	–
Cc1ccc(-c2cc(-c3ccc(Cl)cc3)nc(N)n2)o1	3320 nM	434 nM	7.6	–	–	–	–
Cc1ccc(-c2cc(-c3cccc(C(=O)N4CCCC4)c3)nc(N)n2)o1	58.2 nM	36.8 nM	1.6	101%	67.9%	–	–
Cc1ccc(-c2cc(-c3cccc(Cl)c3)nc(N)n2)o1	399 nM	129 nM	3.1	–	–	–	–
COc1cccc(-c2cc(-c3ccc(C)o3)nc(N)n2)c1	409 nM	145 nM	2.8	–	–	–	–
Nc1nc(-c2cccc(Cl)c2)cc(-c2ccco2)n1	245 nM	39.1 nM	6.3	–	–	–	–
CCN1CCN(C(=O)c2cccc(-c3cc(-c4ccc(C)o4)nc(N)n3)c2)CC1	30.9 nM	37.5 nM	0.8	65.7%	60.1%	–	–
Cc1ccc(-c2cc(-c3cccc(C(=O)N4CCCCC4)c3)nc(N)n2)o1	6.34 nM	9.54 nM	0.7	64.3%	61.6%	–	Active
Cc1ccc(-c2cc(-c3cccc(C(=O)N4CCOCC4)c3)nc(N)n2)o1	29.3 nM	52.1 nM	0.6	98.6%	81.7%	–	–
